ChEMBL document CHEMBL2384952, “Synthesis, antifungal and cytotoxic activities of 2-aryl-3-((piperidin-1-yl)ethyl)thiazolidinones” (Eur J Med Chem, 2013)
In brackets after ≈: the same amount, converted by molar mass.

Experiments:
Rhodotorula = assay: Antifungal activity against Rhodotorula species after 48 hrs by CLSI M27A3 broth microdilution method; format: functional
Summary of the method: (§1)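 Yeasts were kept on Sabouraud dextrose agar and subcultured at 35 °C for at least 2 days. They were suspended in saline to McFarland 0.5 and diluted in RPMI. Ten successive dilutions were made from a 1.6 mg/mL DMSO stock per CLSI broth microdilution, then incubated at 37 °C for 48 h. Growth was read visually against a growth-control well, and MIC is the lowest concentration inhibiting growth.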

Vero [1] = assay: Cytotoxicity against African green monkey Vero cells at 25 ug/mL by neutral red dye uptake assay relative to control; format: cell-based; conditions: chlorocebus sabaeus
Summary of the method: (§2)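 Vero cells (over 99% viable by trypan blue exclusion) were exposed to serial compound dilutions in E-MEM, with fresh E-MEM as negative control, for 72 h at 37 °C, 5% CO2. Cells were then given 3.3 mg/L neutral red for 2 h, and the dye was extracted with 50% ethanol/1% acetic acid. A540 was read, and viability was calculated as treated/control absorbance × 100.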

Vero [2] = assay: Cytotoxicity against African green monkey Vero cells at 3150 ug/mL by neutral red dye uptake assay relative to control; format: cell-based; conditions: chlorocebus sabaeus; summary of the method: as §2
Vero [3] = assay: Cytotoxicity against African green monkey Vero cells at 12.3 ug/mL by neutral red dye uptake assay relative to control; format: cell-based; conditions: chlorocebus sabaeus; summary of the method: as §2
[4] = tested on: Meyerozyma guilliermondii; assay: Antifungal activity against Candida guilliermondii after 48 hrs by CLSI M27A3 broth microdilution method; format: functional; summary of the method: as §1
Vero [5] = assay: Cytotoxicity against African green monkey Vero cells at 197 ug/mL by neutral red dye uptake assay relative to control; format: cell-based; conditions: chlorocebus sabaeus; summary of the method: as §2
Candida parapsilosis = assay: Antifungal activity against Candida parapsilosis after 48 hrs by CLSI M27A3 broth microdilution method; format: functional; conditions: Lodderomyces parapsilosis; summary of the method: as §1
Vero [6] = assay: Cytotoxicity against African green monkey Vero cells at 394 ug/mL by neutral red dye uptake assay relative to control; format: cell-based; conditions: chlorocebus sabaeus; summary of the method: as §2
Vero [7] = assay: Cytotoxicity against African green monkey Vero cells at 98 ug/mL by neutral red dye uptake assay relative to control; format: cell-based; conditions: chlorocebus sabaeus; summary of the method: as §2
Papiliotrema laurentii = assay: Antifungal activity against Cryptococcus laurentii after 48 hrs by CLSI M27A3 broth microdilution method; format: functional; summary of the method: as §1
Vero [8] = assay: Cytotoxicity against African green monkey Vero cells at 787 ug/mL by neutral red dye uptake assay relative to control; format: cell-based; conditions: chlorocebus sabaeus; summary of the method: as §2
Vero [9] = assay: Cytotoxicity against African green monkey Vero cells at 49 ug/mL by neutral red dye uptake assay relative to control; format: cell-based; conditions: chlorocebus sabaeus; summary of the method: as §2
Vero [10] = assay: Cytotoxicity against African green monkey Vero cells at 1575 ug/mL by neutral red dye uptake assay relative to control; format: cell-based; conditions: chlorocebus sabaeus; summary of the method: as §2
Geotrichum = assay: Antifungal activity against Geotrichum species after 48 hrs by CLSI M27A3 broth microdilution method; format: functional; summary of the method: as §1
Candida albicans = assay: Antifungal activity against Candida albicans after 48 hrs by CLSI M27A3 broth microdilution method; format: functional; summary of the method: as §1
Trichosporon asahii = assay: Antifungal activity against Trichosporon asahii after 48 hrs by CLSI M27A3 broth microdilution method; format: functional; summary of the method: as §1

SMILES	MFC (Rhodotorula) [mg/L]	MIC (Rhodotorula) [mg/L]	Cell viability (Vero [1]) [%]	Cell viability (Vero [2]) [%]	Cell viability (Vero [3]) [%]	MFC [4] [mg/L]	MIC [4] [mg/L]	Cell viability (Vero [5]) [%]	MFC (Candida parapsilosis) [mg/L]	MIC (Candida parapsilosis) [mg/L]	Cell viability (Vero [6]) [%]	Cell viability (Vero [7]) [%]	MFC (Papiliotrema laurentii) [mg/L]	MIC (Papiliotrema laurentii) [mg/L]	MFC (Geotrichum) [mg/L]	MIC (Geotrichum) [mg/L]	MFC (Candida albicans) [mg/L]	MIC (Candida albicans) [mg/L]	MFC (Trichosporon asahii) [mg/L]	MIC (Trichosporon asahii) [mg/L]	also measured
O=C1CSC(c2ccc([N+](=O)[O-])cc2)N1CCN1CCCCC1 (stereo not drawn)	30 (≈ 89.4 µM)	30 (≈ 89.4 µM)	100	10	100	100 (≈ 298 µM)	100 (≈ 298 µM)	72	100 (≈ 298 µM)	100 (≈ 298 µM)	66	87	100 (≈ 298 µM)	100 (≈ 298 µM)	50 (≈ 149 µM)	50 (≈ 149 µM)	62 (≈ 185 µM)	62 (≈ 185 µM)	100 (≈ 298 µM)	100 (≈ 298 µM)	Cell viability (Vero [8]): 21%; Cell viability (Vero [9]): 100%; Cell viability (Vero [10]): 15%
COc1ccc(C2SCC(=O)N2CCN2CCCCC2)cc1 (stereo not drawn)	33.5 (≈ 105 µM)	33.5 (≈ 105 µM)	100	11	100	100 (≈ 312 µM)	100 (≈ 312 µM)	87	50 (≈ 156 µM)	50 (≈ 156 µM)	73	89	100 (≈ 312 µM)	100 (≈ 312 µM)	> 400	> 400	75 (≈ 234 µM)	75 (≈ 234 µM)	> 400	> 400	Cell viability (Vero [8]): 33%; Cell viability (Vero [9]): 100%; Cell viability (Vero [10]): 11%
O=C1CSC(c2ccccc2[N+](=O)[O-])N1CCN1CCCCC1 (stereo not drawn)	25 (≈ 74.5 µM)	25 (≈ 74.5 µM)	100	30	100	25 (≈ 74.5 µM)	25 (≈ 74.5 µM)	100	50 (≈ 149 µM)	50 (≈ 149 µM)	100	100	100 (≈ 298 µM)	100 (≈ 298 µM)	25 (≈ 74.5 µM)	25 (≈ 74.5 µM)	55 (≈ 164 µM)	55 (≈ 164 µM)	100 (≈ 298 µM)	100 (≈ 298 µM)	Cell viability (Vero [8]): 100%; Cell viability (Vero [9]): 100%; Cell viability (Vero [10]): 24%
O=C1CSC(c2cccc(O)c2)N1CCN1CCCCC1 (stereo not drawn)	33.5 (≈ 109 µM)	33.5 (≈ 109 µM)	100	11	100	100 (≈ 326 µM)	100 (≈ 326 µM)	100	67 (≈ 219 µM)	67 (≈ 219 µM)	100	100	100 (≈ 326 µM)	100 (≈ 326 µM)	> 400	> 400	81 (≈ 264 µM)	81 (≈ 264 µM)	> 400	> 400	Cell viability (Vero [8]): 60%; Cell viability (Vero [9]): 100%; Cell viability (Vero [10]): 13%
O=C1CSC(c2ccc(O)cc2)N1CCN1CCCCC1 (stereo not drawn)	25 (≈ 81.6 µM)	25 (≈ 81.6 µM)	100	10	100	100 (≈ 326 µM)	100 (≈ 326 µM)	87	100 (≈ 326 µM)	100 (≈ 326 µM)	76	94	100 (≈ 326 µM)	100 (≈ 326 µM)	50 (≈ 163 µM)	50 (≈ 163 µM)	100 (≈ 326 µM)	100 (≈ 326 µM)	50 (≈ 163 µM)	50 (≈ 163 µM)	Cell viability (Vero [8]): 57%; Cell viability (Vero [9]): 96%; Cell viability (Vero [10]): 12%
COc1cccc(C2SCC(=O)N2CCN2CCCCC2)c1 (stereo not drawn)	33.5 (≈ 105 µM)	33.5 (≈ 105 µM)	97	6	100	100 (≈ 312 µM)	100 (≈ 312 µM)	66	100 (≈ 312 µM)	100 (≈ 312 µM)	57	84	100 (≈ 312 µM)	100 (≈ 312 µM)	> 400	> 400	100 (≈ 312 µM)	100 (≈ 312 µM)	> 400	> 400	Cell viability (Vero [8]): 19%; Cell viability (Vero [9]): 90%; Cell viability (Vero [10]): 11%
Cc1ccc(C2SCC(=O)N2CCN2CCCCC2)cc1 (stereo not drawn)	37.5 (≈ 123 µM)	37.5 (≈ 123 µM)	100	12	100	100 (≈ 328 µM)	100 (≈ 328 µM)	85	100 (≈ 328 µM)	100 (≈ 328 µM)	51	100	66 (≈ 217 µM)	66 (≈ 217 µM)	100 (≈ 328 µM)	100 (≈ 328 µM)	62 (≈ 204 µM)	62 (≈ 204 µM)	50 (≈ 164 µM)	50 (≈ 164 µM)	Cell viability (Vero [8]): 17%; Cell viability (Vero [9]): 100%; Cell viability (Vero [10]): 13%
O=C1CSC(c2c(Cl)cccc2Cl)N1CCN1CCCCC1 (stereo not drawn)	30 (≈ 83.5 µM)	30 (≈ 83.5 µM)	100	7	100	200 (≈ 557 µM)	200 (≈ 557 µM)	75	100 (≈ 278 µM)	100 (≈ 278 µM)	32	76	200 (≈ 557 µM)	200 (≈ 557 µM)	50 (≈ 139 µM)	50 (≈ 139 µM)	75 (≈ 209 µM)	75 (≈ 209 µM)	50 (≈ 139 µM)	50 (≈ 139 µM)	Cell viability (Vero [8]): 11%; Cell viability (Vero [9]): 100%; Cell viability (Vero [10]): 10%
OC(Cn1cncn1)(Cn1cncn1)c1ccc(F)cc1F [FLUCONAZOLE]	26.5 (≈ 86.5 µM)	26.5 (≈ 86.5 µM)	–	–	–	16 (≈ 52.2 µM)	16 (≈ 52.2 µM)	–	1 (≈ 3.27 µM)	1 (≈ 3.27 µM)	–	–	1 (≈ 3.27 µM)	1 (≈ 3.27 µM)	8 (≈ 26.1 µM)	8 (≈ 26.1 µM)	1 (≈ 3.27 µM)	1 (≈ 3.27 µM)	1 (≈ 3.27 µM)	1 (≈ 3.27 µM)	–
